Assay results: ChEMBL document CHEMBL2062381, “Synthesis and in vitro evaluation of new chloroquine-chalcone hybrids against chloroquine-resistant strain of Plasmodium falciparum” (Bioorg Med Chem Lett, 2012); call rule not given here
Converted amounts (≈) assume the structure as drawn.

Assays:
[1] = tested on: Plasmodium yoelii; assay: Inhibition of beta hematin formation in Plasmodium yoelii infected swiss mouse RBC after 16 hrs; format: functional, organism-based
Summary of the method: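 Source material was plasma from male Swiss mice (15–20 g) inoculated with 1 × 10⁵ P. yoelii-infected RBCs. Blood was taken by cardiac puncture at 50% parasitemia into 2.0% citrate and centrifuged. The 1.0 mL mix held 100 mM sodium acetate pH 5.1, plasma, hemin substrate and compound at […]. It ran in triplicate for 16 h at 37 °C with rotary shaking. The washed β-hematin pellet was dissolved in NaOH and read at 400 nm. IC50 came from nonlinear regression.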

[2] = Inhibition of hydrogen peroxide-mediated hemin decomposition assessed as remaining hemin level at 20 uM after 30 mins by […] (reference value: 43%); format: functional
Summary of the method: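 Hemin (in 0.1 N NaOH) was mixed with BSA in 0.2 M sodium acetate pH 5.1 and compound, then equilibrated for 10 min at room temperature. The reaction was started with 20 mM H2O2 and ran 30 min at room temperature. Read-out was the decrease in Soret absorbance at 405 nm, reported as % hemin remaining. Controls used water instead of H2O2. Data are the mean of three experiments in triplicate.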

[3] = tested on: Plasmodium falciparum; assay: Antimalarial activity against chloroquine-susceptible Plasmodium falciparum 3D7 after 72 hrs by SYBR Green-I based fluorescence assay; format: functional, organism-based; details: 3D7, 72 h
Summary of the method: (§1)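 Asynchronous culture (>80% rings), 1.0% parasitized cell suspension at 0.8% parasitaemia, exposed to twofold serial dilutions of compound (DMSO stock 5 mg/mL). Incubated 72 h at 37 °C under 5% CO₂ in air. Lysis buffer with SYBR Green I added, then 1 h at 37 °C. Fluorescence read at 485/530 nm. IC₅₀ from logit regression of dose-response curves. Mean of three experiments in triplicate.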

[4] = tested on: Plasmodium falciparum; assay: Antimalarial activity against chloroquine-resistant Plasmodium falciparum K1 after 72 hrs by SYBR Green-I based fluorescence assay; format: functional, organism-based; summary of the method: as §1
[5] = Selectivity index, ratio of IC50 for african green monkey Vero cells to IC50 for Plasmodium falciparum; format: toxicity, cell-based; details: read-out: Ratio IC50
Summary of the method: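 SI = CC50/IC50. CC50 was measured in Vero monkey kidney cells (C1008) by MTT after 72 h exposure to compound dilutions, using nonlinear regression. IC50 came from a 72 h SYBR Green I fluorescence assay in P. falciparum (1.0% parasitized cells, 0.8% parasitaemia, mostly ring stages, 37 °C, 5% CO2). Those values came from logit regression.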

[6] = Plasmodium falciparum, K1, 72 h, read-out: IC50

Compound	IC50 [1] [µg/mL]	Activity [2] [%]	IC50 [3] [nM]	IC50 [4, 6] [nM]	selectivity ratio [5]	IC50 [4]
CCN(CC)CCCC(C)Nc1ccnc2cc(Cl)ccc12 (configuration not stated) [CHLOROQUINE]	3.75 (≈ 11.7 µM)	65				
COc1ccc(/C=C(\Oc2ccc(/C=N/Nc3ccnc4cc(Cl)ccc34)cc2)C(=O)c2ccc(Cl)cc2)cc1OC	3.46 (≈ 5.78 µM)	59	84	97.8	1440	
COc1ccc(/C=C(\Oc2ccc(/C=N/Nc3ccnc4cc(Cl)ccc34)cc2)C(=O)c2ccc(Cl)cc2)cc1	17.6 (≈ 31 µM)		48.1	96.9	2050	
Cc1ccc(/C=C(\Oc2ccc(/C=N/Nc3ccnc4cc(Cl)ccc34)cc2)C(=O)c2ccc(Cl)cc2)cc1	5.58 (≈ 10.1 µM)		112	97.9	1620	
O=C(/C(=C/c1ccc(Cl)cc1Cl)Oc1ccc(/C=N/Nc2ccnc3cc(Cl)ccc23)cc1)c1ccc(Cl)cc1	5.91 (≈ 9.73 µM)		295		560	Not Active
O=C(/C(=C/c1ccc(Cl)cc1)Oc1ccc(/C=N/Nc2ccnc3cc(Cl)ccc23)cc1)c1ccc(Cl)cc1	8.38 (≈ 14.6 µM)		145	199	1210	
O=C(/C(=C/c1ccoc1)Oc1ccc(/C=N/Nc2ccnc3cc(Cl)ccc23)cc1)c1ccc(Cl)cc1	3.74 (≈ 7.08 µM)	53	57.3	115	962	
O=C(/C(=C/c1ccc(F)cc1F)Oc1ccc(/C=N/Nc2ccnc3cc(Cl)ccc23)cc1)c1ccc(Cl)cc1			139	170	1040	
O=C(COc1ccc(/C=N/Nc2ccnc3cc(Cl)ccc23)cc1)c1ccc(Cl)cc1	16.4 (≈ 36.4 µM)		36.7	126	800	
COc1ccc(/C=C(\Oc2ccc(/C=N/Nc3ccnc4cc(Cl)ccc34)cc2)C(=O)c2ccc(Cl)cc2)c(OC)c1OC	3.52 (≈ 5.6 µM)	63	124	82.9	837	
O=C(/C(=C/c1ccc([N+](=O)[O-])cc1)Oc1ccc(/C=N/Nc2ccnc3cc(Cl)ccc23)cc1)c1ccc(Cl)cc1	12.8 (≈ 21.9 µM)		> 500			Not Active
O=C(/C(=C/c1ccc(F)cc1)Oc1ccc(/C=N/Nc2ccnc3cc(Cl)ccc23)cc1)c1ccc(Cl)cc1	15.6 (≈ 28 µM)		29.1	102	6200	
O=C(/C(=C/c1ccccc1)Oc1ccc(/C=N/Nc2ccnc3cc(Cl)ccc23)cc1)c1ccc(Cl)cc1	5.66 (≈ 10.5 µM)		78.8	110	2360	
O=C(/C(=C/c1cccc([N+](=O)[O-])c1)Oc1ccc(/C=N/Nc2ccnc3cc(Cl)ccc23)cc1)c1ccc(Cl)cc1	5.72 (≈ 9.8 µM)		128	315	1340	
COc1cc(/C=C(\Oc2ccc(/C=N/Nc3ccnc4cc(Cl)ccc34)cc2)C(=O)c2ccc(Cl)cc2)cc(OC)c1OC	10.8 (≈ 17.2 µM)		95.3	123	970	
COc1cc(OC)c(OC)cc1/C=C(\Oc1ccc(/C=N/Nc2ccnc3cc(Cl)ccc23)cc1)C(=O)c1ccc(Cl)cc1	10.6 (≈ 16.9 µM)		90.5	89.5	728	
COc1ccc(OC)c(/C=C(\Oc2ccc(/C=N/Nc3ccnc4cc(Cl)ccc34)cc2)C(=O)c2ccc(Cl)cc2)c1	25 (≈ 41.8 µM)		250	125	669	
